Assay results published in ChEMBL document CHEMBL4049456, “Identification of 4-(Aminomethyl)-6-(trifluoromethyl)-2-(phenoxy)pyridine Derivatives as Potent, Selective, and Orally Efficacious Inhibitors of the Copper-Dependent Amine Oxidase, Lysyl Oxidase-Like 2 (LOXL2)” (J Med Chem, 2017).

Legend:
[1] = biological target: T1, Lysyl oxidase homolog 2 (Homo sapiens) (UniProt Q9Y4K0); assay: Irreversible inhibition of human LOXL2 assessed as reduction of H2O2 production from oxidative deamination of DAP at 1000 times IC50 preincubated for 2 hrs followed by compound washout and subsequent incubation for 2 hrs prior to substrate addition measured every 2 mins for 40 mins by amplex red reagent-based fluorescence assay relative to control
T1 sequence (whole entry): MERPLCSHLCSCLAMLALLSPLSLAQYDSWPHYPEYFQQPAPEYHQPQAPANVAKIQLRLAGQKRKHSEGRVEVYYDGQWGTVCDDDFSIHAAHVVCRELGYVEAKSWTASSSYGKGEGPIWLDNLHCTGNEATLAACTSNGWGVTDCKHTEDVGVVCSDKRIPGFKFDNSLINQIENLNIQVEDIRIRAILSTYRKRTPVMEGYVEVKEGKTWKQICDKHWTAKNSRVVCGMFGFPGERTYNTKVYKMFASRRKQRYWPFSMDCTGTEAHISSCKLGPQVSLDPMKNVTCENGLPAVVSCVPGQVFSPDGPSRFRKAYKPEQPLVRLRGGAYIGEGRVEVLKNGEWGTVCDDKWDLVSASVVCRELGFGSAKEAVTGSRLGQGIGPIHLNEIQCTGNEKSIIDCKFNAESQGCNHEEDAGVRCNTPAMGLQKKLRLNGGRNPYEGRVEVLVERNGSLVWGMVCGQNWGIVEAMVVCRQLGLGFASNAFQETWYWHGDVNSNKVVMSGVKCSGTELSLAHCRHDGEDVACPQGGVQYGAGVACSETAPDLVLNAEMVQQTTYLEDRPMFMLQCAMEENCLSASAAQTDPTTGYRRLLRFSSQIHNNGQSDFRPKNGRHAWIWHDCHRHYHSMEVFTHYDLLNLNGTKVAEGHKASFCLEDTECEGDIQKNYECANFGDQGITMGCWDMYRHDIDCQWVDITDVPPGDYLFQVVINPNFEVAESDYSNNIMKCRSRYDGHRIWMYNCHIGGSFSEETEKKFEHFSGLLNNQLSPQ
In short: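 Wells were washed repeatedly with PBS and equilibrated for 2 h. Recovered activity was then compared with nonwashed controls.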

[2] = Cmax in C57BL/6 mouse plasma at 30 mg/kg, po by LC-MS/MS analysis; format: ADME, organism-based; design: dose 30 mg/kg, route oral
In short: (§1)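 Normal C57BL/6 mice, n = 3 per time point, received a single oral 30 mg/kg dose formulated in 0.5% methylcellulose.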

[3] = biological target: T2, Lysyl oxidase homolog 2 (Homo sapiens, UniProt Q9Y4K0); assay: Inhibition of human LOXL2 expressed in CHO cells assessed as reduction of H2O2 production from oxidative deamination of DAP preincubated for 2 hrs followed by substrate addition measured every 2 mins for 1 hr by amplex red reagent-based fluorescence assay; format: cell-based
T2 sequence (Q9Y4K0 whole entry): T1 sequence (whole entry)

[4] = biological target: T1, Lysyl oxidase homolog 2 (Homo sapiens); assay: Irreversible inhibition of human LOXL2 assessed as catalytic activity preincubated for 2 hrs followed by substrate addition measured every 2 mins for 1 hr by amplex red reagent-based fluorescence assay relative to control; design: concentration or dose not given beside the values
[5] = biological target: T2, Lysyl oxidase homolog 2; assay: Inhibition of human LOXL2 expressed in CHO cells assessed as reduction of H2O2 production from oxidative deamination of DAP preincubated for 2 hrs followed by substrate addition in presence of 0.1% BSA measured every 2 mins for 1 hr by amplex red reagent-based fluorescence assay; format: cell-based
[6] = Cmax in C57BL/6 mouse lung at 30 mg/kg, po by LC-MS/MS analysis; format: ADME, organism-based; design: dose 30 mg/kg, route oral; in short: as §1
[7] = biological target: T2, Lysyl oxidase homolog 2; assay: Inhibition of recombinant human LOXL2 expressed in human whole blood assessed as reduction of H2O2 production from oxidative deamination of DAP preincubated for 2 hrs followed by substrate addition measured every 2 mins for 1 hr by amplex red reagent-based fluorescence assay
[8] = Protein binding in human plasma; format: ADME, cell-free; conditions: read-out: PPB (converted)

Compound | inhibition [1] [%] | Cmax [2] [nM] | IC50 [3] [nM] | inhibition [4] [%] | IC50 [5] [nM] | Cmax [6] [nM] | IC50 [7] [nM] | fraction unbound [8]
Cl.NCc1cc(Oc2cccc(C(=O)NCCS(N)(=O)=O)c2)nc(C(F)(F)F)c1 | 75 | 1040 | 35 | 97 | 62 | 540 | 310 | 
NCc1ccnc(Oc2cccc(C(=O)Nc3ccccc3)c2)c1 |  |  | 56 |  | 130 |  | 1300 | 
N=C(N)c1cccc(CNC(=O)c2cccc(Oc3cc(CN)ccn3)c2)c1 |  |  | 180 |  | 650 |  | 5200 | 
CONC(=O)c1cccc(Oc2cc(CN)cc(C(F)(F)F)n2)c1.Cl |  | 630 | 96 |  | 140 | 8780 | 840 | 
NCc1ccnc(OC2CCCCC2)c1 |  |  | 850 |  | 1800 |  | 29000 | 
Cl.Cl.NCc1cc(Oc2cccc(C(=O)N3CC[C@@H](N)C3)c2)nc(C(F)(F)F)c1 |  | 670 | 58 |  | 100 | 1230 | 690 | 
NCc1ccnc(Oc2ccc(C(=O)Nc3ccccc3)cc2)c1 |  |  | 270 |  | 750 |  | 39000 | 
COc1ccc(NC(=O)c2cccc(Oc3cc(CN)ccn3)c2)cc1 |  |  | 53 |  | 160 |  | 1800 | 
NCc1cc(O[C@H]2CCCN(C(=O)Nc3ccccc3)C2)nc(C(F)(F)F)c1 |  | 1900 | 130 |  | 160 | 30000 | 2000 | 
NCc1ccnc(Oc2cccc(C(=O)NCc3ccccc3)c2)c1 |  |  | 62 |  | 110 |  | 1400 | 
COCCNC(=O)c1cccc(Oc2cc(CN)ccn2)c1 |  |  | 160 |  | 290 |  | 2900 | 

Next, values leading:

inhibition [1] [%] | Cmax [2] [nM] | IC50 [3] [nM] | inhibition [4] [%] | IC50 [5] [nM] | Cmax [6] [nM] | IC50 [7] [nM] | fraction unbound [8] | Compound
 |  | 79 |  | 110 |  | 1700 |  | NCc1ccnc(Oc2cccc(C(=O)NCc3cc4ccccc4s3)c2)c1
 |  | 120 |  | 370 |  | 7900 |  | NCc1ccnc(Oc2cccc(C(=O)N3CCc4ccccc4C3)c2)c1
77 | 1990 | 43 | 97 | 80 | 3460 | 280 |  | Cl.NCc1cc(Oc2cccc(C(=O)NCCn3cnnn3)c2)nc(C(F)(F)F)c1
 |  | 500 |  | 1500 |  | 30000 |  | COCCNC(=O)c1ccc(Oc2cc(CN)ccn2)cc1
 |  | 570 |  | 620 |  | 40000 |  | NCc1cc(O[C@@H]2CCCN(C(=O)Nc3ccccc3)C2)nc(C(F)(F)F)c1
75 | 5130 | 110 | 95 | 150 | 9130 | 910 |  | Cl.NCc1cc(Oc2cccc(C(=O)N3CC[C@@H](O)C3)c2)nc(C(F)(F)F)c1
 |  | 81 |  | 300 |  | 1400 |  | NCc1ccnc(Oc2cccc(C(=O)Nc3ccc(C(=O)O)cc3)c2)c1
32 |  |  | 93 |  |  |  |  | NCc1ccnc(Cl)c1
 |  | 50 |  | 130 |  | 1600 |  | NCc1ccnc(Oc2cccc(C(=O)Nc3ccc(F)cc3)c2)c1
 |  | 67 |  | 270 |  | 23000 |  | NCc1cc(Oc2cccc(Oc3ccccc3)c2)nc(C(F)(F)F)c1
 |  | 34 |  | 100 |  | 9900 |  | NCc1cc(Oc2cccc(C(=O)NCc3cc4ccccc4s3)c2)nc(C(F)(F)F)c1
77 | 2770 | 77 | 96 | 88 | 1920 | 550 |  | Cl.NCc1cc(Oc2cccc(C(=O)NC[C@@H](O)CO)c2)nc(C(F)(F)F)c1
88 | 860 | 42 | 98 | 62 | 10300 | 2900 | 0.04 | Cl.NCc1cc(Oc2cccc(C(=O)Nc3ccccc3)c2)nc(C(F)(F)F)c1
